We go through one compound from ChEMBL document CHEMBL1641407, “Imidazo[4,5-d]thiazolo[5,4-b]pyridine based inhibitors of IKK2: synthesis, SAR, PK/PD and activity in a preclinical model of rheumatoid arthritis” (Bioorg Med Chem Lett, 2011).

Each structure is given as a SMILES string.

The nature of series [1]: Clearance in mouse at 2 mg/kg, iv and 10 mg/kg, po. The note with it: in vivo. Format: ADME, organism-based.
The nature of series [2]: Half life in rat at 2 mg/kg, iv and 10 mg/kg, po. The series is classed as ADME, organism-based. The note with it: in vivo.
Series [3] is described as follows: Cmax in rat at 2 mg/kg, iv and 10 mg/kg, po. Format: ADME, organism-based. The following applies: in vivo.
Series [4] addresses Serine/threonine-protein kinase 16 (Homo sapiens) (UniProt O75716). In words: Residual activity at STK16 at 10 uM relative to control.
The subject of series [5] is Mus musculus. In words: Total AUC in mouse at 2 mg/kg, iv and 10 mg/kg, po. Format: ADME, organism-based. The note with it: in vivo.
Series [6] is described as follows: Mean residence time in mouse at 2 mg/kg, iv and 10 mg/kg, po. Format: ADME, organism-based. The note with it: in vivo.
Series [7] addresses T1, Inhibitor of nuclear factor kappa-B kinase subunit alpha (Homo sapiens, UniProt O15111).
T1 sequence (O15111 whole entry): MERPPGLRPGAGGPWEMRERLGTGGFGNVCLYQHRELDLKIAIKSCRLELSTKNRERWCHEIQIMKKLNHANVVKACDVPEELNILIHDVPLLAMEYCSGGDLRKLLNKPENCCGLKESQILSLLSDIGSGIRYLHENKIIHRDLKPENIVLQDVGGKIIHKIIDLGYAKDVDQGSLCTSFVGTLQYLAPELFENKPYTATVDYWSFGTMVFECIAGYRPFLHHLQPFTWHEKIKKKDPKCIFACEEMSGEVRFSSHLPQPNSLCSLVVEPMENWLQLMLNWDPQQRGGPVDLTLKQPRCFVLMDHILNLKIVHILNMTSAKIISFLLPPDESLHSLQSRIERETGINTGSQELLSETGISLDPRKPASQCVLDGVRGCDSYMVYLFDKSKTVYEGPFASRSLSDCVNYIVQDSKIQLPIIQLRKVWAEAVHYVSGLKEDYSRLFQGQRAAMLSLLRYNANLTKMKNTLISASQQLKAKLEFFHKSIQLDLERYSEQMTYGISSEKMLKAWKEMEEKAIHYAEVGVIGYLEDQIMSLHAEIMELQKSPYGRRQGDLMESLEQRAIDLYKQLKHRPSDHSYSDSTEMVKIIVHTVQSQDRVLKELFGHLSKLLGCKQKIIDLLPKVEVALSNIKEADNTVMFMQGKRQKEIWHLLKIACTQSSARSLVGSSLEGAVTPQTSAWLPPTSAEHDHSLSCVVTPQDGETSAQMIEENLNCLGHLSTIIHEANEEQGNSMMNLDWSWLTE
In words: Inhibition of IKK1.

In the next series the test system is PBMC. In words: Antiinflammatory activity in human PBMC assessed as inhibition of LPS-induced TNFalpha release treated for 5 mins before LPS challenge measured after 6 hrs by ELISA. The series is classed as functional, cell-based. The essentials:
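PBMCs purified from heparinized healthy-volunteer blood by Ficoll-Hypaque gradient and suspended at 5 × 10⁶/mL in RPMI with 10% FBS. Cells preincubated with compound (0.2% DMSO) for 5 min at room temperature. LPS added from a 200 ng/mL stock, then 6 h at 37 °C. Medium TNF-α measured by ELISA. IC50 by linear regression.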
(An ELISA detects its analyte on a solid surface through an enzyme-linked reagent.)

Series [8] can be described thus: Oral bioavailability in rat at 10 mg/kg. The series is classed as ADME, organism-based. The note with it: in vivo.
Series [9] can be described thus: Cmax in mouse at 2 mg/kg, iv and 10 mg/kg, po. Format: ADME, organism-based. The note with it: in vivo.
The nature of series [10]: Tmax in mouse at 2 mg/kg, iv and 10 mg/kg, po. The note with it: in vivo. The series is classed as ADME, organism-based.
Series [11] is described as follows: Half life in dog at 2 mg/kg, iv. The series is classed as ADME, organism-based, Canis lupus familiaris. The note with it: in vivo. Details: dose 2 mg/kg, route intravenous. The method in brief:
(§1)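 Dog pharmacokinetics, iv dosing only, in vehicle PEG400:water 80:20.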

The test system of series [12] is Blood. In words: Antiinflammatory activity in mouse whole blood assessed as inhibition of LPS-induced TNFalpha release treated for 5 mins before LPS challenge measured after 6 hrs by ELISA. Format: functional, tissue-based.
For series [13], the target named is Death-associated protein kinase 2 (Homo sapiens) (UniProt Q9UIK4). In words: Residual activity at DAPK2 at 10 uM relative to control.
Sequence of Death-associated protein kinase 2 (Homo sapiens) (Q9UIK4 whole entry, looked up): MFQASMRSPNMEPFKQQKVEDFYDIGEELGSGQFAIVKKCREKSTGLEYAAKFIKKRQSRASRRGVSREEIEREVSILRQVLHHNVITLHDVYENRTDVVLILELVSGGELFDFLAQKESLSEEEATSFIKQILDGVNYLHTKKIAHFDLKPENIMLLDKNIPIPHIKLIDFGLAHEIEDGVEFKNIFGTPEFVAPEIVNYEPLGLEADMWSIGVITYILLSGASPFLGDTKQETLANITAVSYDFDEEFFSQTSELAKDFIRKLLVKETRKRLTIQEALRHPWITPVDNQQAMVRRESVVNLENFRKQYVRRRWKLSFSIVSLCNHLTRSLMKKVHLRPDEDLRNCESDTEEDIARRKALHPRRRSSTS
Series [14] in a line: Oral bioavailability in mouse at 10 mg/kg. The series is classed as ADME, organism-based. The note with it: in vivo.
Series [15] relates to Mus musculus. In words: Antiinflammatory activity in po dosed BALB/c mouse assessed as inhibition of LPS-induced TNFalpha release administered for 5 hrs before LPS challenge measured after 6.5 hrs post dose by ELISA. The series is classed as functional, organism-based. The method in brief:
(§2)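 BALB/c female mice, 6–8 weeks old, n = 7–8 per treatment. Compounds given by oral gavage at 30 and 100 mg/kg in PEG400/HCl/Tween80/water; controls received vehicle alone. Five hours later, E. coli O111:B4 LPS 50 µg/kg ip. Serum collected 90 min after LPS, TNF-α measured by ELISA. Drug exposure sampled 6.5 h post-dose. Mean ± standard error.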

The subject of series [16] is Blood. In words: Antiinflammatory activity in human whole blood assessed as inhibition of LPS-induced TNFalpha release treated for 5 mins before LPS challenge measured after 6 hrs by ELISA. The series is classed as functional, tissue-based.
The target of series [17] is Mitogen-activated protein kinase 10 (Homo sapiens) (UniProt P53779). In words: Residual activity at JNK3 at 10 uM relative to control.
Sequence of Mitogen-activated protein kinase 10 (Homo sapiens) (P53779 whole entry): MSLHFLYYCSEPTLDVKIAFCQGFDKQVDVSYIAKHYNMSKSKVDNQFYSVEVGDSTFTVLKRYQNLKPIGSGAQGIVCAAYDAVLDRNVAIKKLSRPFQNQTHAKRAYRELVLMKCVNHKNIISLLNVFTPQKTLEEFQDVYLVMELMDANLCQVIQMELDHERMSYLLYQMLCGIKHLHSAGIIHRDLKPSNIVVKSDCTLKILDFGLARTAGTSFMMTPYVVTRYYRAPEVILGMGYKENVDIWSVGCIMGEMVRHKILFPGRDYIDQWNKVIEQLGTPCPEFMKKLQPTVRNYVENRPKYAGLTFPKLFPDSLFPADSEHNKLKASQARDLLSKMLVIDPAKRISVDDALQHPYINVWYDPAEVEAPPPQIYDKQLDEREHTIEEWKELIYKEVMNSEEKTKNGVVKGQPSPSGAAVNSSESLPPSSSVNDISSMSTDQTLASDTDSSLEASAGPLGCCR
Series [18] in a line: Half life in mouse at 2 mg/kg, iv and 10 mg/kg, po. The following applies: in vivo. The series is classed as ADME, organism-based.
Series [19] is described as follows: Volume of distribution at steady state in dog at 2 mg/kg, iv. Format: ADME, organism-based, Canis lupus familiaris. Further details: dose 2 mg/kg, route intravenous. The following applies: in vivo, read-out: Vdss. The method in brief:
as §1

For series [20], the system named is Mus musculus. In words: Antiinflammatory activity in BALB/c mouse assessed as inhibition of LPS-induced TNFalpha release at 100 mg/kg, po administered for 5 hrs before LPS challenge measured after 6.5 hrs post dose by ELISA. Format: functional. The method in brief: as §2

Sequence of Serine/threonine-protein kinase 16 (Homo sapiens) (O75716 whole entry): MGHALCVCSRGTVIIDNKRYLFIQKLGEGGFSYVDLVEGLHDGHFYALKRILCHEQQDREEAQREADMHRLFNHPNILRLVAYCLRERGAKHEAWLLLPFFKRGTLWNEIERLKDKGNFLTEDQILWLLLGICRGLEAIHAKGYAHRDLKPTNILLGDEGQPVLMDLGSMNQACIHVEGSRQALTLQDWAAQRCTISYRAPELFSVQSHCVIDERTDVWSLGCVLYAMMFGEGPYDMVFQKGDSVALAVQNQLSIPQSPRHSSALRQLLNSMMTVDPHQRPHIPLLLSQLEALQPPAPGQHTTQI

For `CCNc1nc2sc(-c3cccc([C@H](C)NC(C)=O)c3)nc2c2c1ncn2C`, the clearance in series [1] came to 62 mL/min/kg. Further, the half-life – broadly, the time needed for the level to fall by half in the phase considered – was 36 min in series [2], 42 min in series [11] and 114 min in [18]. Also, the Cmax (commonly the maximum level reached in the sampled fluid or tissue) is 1650 nM in [3] and 1330 nM in series [9]. For the same compound, the residual activity in [4], in series [13] and in series [17] was less than 10% in each case. For the same compound, the AUC with Mus musculus [5] was 3000 nM. In addition, the mean residence time (MRT) (usually the average time that molecules of a dose stay in the body) in series [6] was 174 min. The 50% inhibitory concentration (IC50) (in general, the midpoint of a concentration-inhibition curve) in series [7] turned out to be 420 nM; in the series with PBMC, 220 nM; in the series on Blood [12], 1000 nM; in the series on Blood [16] it was 2000 nM. In addition, the bioavailability (as a rule, dose-corrected exposure relative to a reference, in per cent) in [8] is 88%; in series [14], 57%. Moreover, the Tmax (commonly the time at which the peak concentration occurs) in series [10] was determined as 30 min. The inhibition result with Mus musculus [15] was “Dose-dependent effect”. Also, the Vd in series [19] was determined as 3.1 L/kg. For the same compound, the inhibition in vivo – broadly, how much of the control response was suppressed – at 100 mg/kg in the series on Mus musculus [20] was 75%.
